Experimental data from ChEMBL document CHEMBL1144197, “Synthesis of 5-(1-H or 1-alkyl-5-oxopyrrolidin-3-yl)-8-hydroxy-[1,6]-naphthyridine-7-carboxamide inhibitors of HIV-1 integrase” (Bioorg Med Chem Lett, 2008).
Blank lines part the entries; values can stand above or below the compound they belong to.

How the values were obtained:
[1] = Clearance in rat at 2 mg/kg, iv; format: ADME, organism-based; parameters: dose 2 mg/kg, route intravenous; details: in vivo
In short: (§1)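 Intravenous dosing in DMSO at 2 mg/kg.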

[2] = Half life in rat at 2 mg/kg, iv; format: ADME, organism-based; parameters: dose 2 mg/kg, route intravenous; details: in vivo; in short: as §1
[3] = Oral bioavailability in rat at 10 mg/kg; format: ADME, organism-based; details: in vivo
In short: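 Oral dosing in 1% methylcellulose at 10 mg/kg.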

[4] = tested on: Human immunodeficiency virus 1; assay: Antiviral activity against HIV1 3b in human MT4 cells assessed as decrease in HIV1 p24 core antigen in presence of 10% fetal bovine serum; format: functional
In short: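 HIV-1 IIIb replication in MT-4 human T-lymphoid cells, cultured with 10% FBS across increasing inhibitor concentrations. Read-out is the decrease in p24 core antigen. IC95 is the concentration giving 95% inhibition of viral growth relative to control.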

[5] = Protein binding in human plasma at pH 7.4; format: ADME, cell-free; details: read-out: PPB (converted)
In short: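 Binding to human plasma (primarily albumin) measured by HPLC with UV detection, in pH 7.4 buffer at room temperature. Each value is the average of three determinations.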

[6] = tested on: Human immunodeficiency virus 1; assay: Antiviral activity against HIV1 3b in human MT4 cells assessed as decrease in HIV1 p24 core antigen in presence of 50% normal human serum
[7] = target: Human immunodeficiency virus type 1 integrase (Human immunodeficiency virus 1, UniProt Q7ZJM1); assay: Inhibition of recombinant HIV1 integrase strand transfer activity using immobilized DNA substrate
In short: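 Recombinant HIV integrase (100 nM) preassembled on immobilized oligonucleotides, with 0.5 nM DNA, in a strand transfer read-out. Values are means of at least two experiments. The lower limit of accuracy is about 5 nM, with SD approximately twofold.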

[8] = Partition coefficient, log P at pH 7.4; format: physicochemical; details: octanol/water
In short: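 A methanol solution of compound is partitioned between octanol and pH 7.4 KH2PO4/NaOH aqueous buffer, and both layers are quantified by HPLC-UV. Log P = log[(octanol area × octanol dilution)/(buffer area × buffer dilution)].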

Chain of Human immunodeficiency virus type 1 integrase (Q7ZJM1 whole entry): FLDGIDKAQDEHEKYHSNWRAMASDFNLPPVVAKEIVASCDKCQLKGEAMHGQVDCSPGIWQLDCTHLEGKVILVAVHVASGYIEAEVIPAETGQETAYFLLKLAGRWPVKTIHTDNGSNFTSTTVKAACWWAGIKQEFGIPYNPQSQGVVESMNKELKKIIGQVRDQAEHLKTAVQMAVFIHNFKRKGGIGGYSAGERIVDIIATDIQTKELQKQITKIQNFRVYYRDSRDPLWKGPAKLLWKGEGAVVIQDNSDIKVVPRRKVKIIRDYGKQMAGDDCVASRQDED

Compound: CN1CC(c2nc(C(=O)NCc3ccc(F)cc3)c([O-])c3ncccc23)CC1=O.[Na+] (stereo not given)
clearance [1]: 2.5 mL/min/kg
half-life [2]: 1.3 h
bioavailability [3]: 65%

Compound: CN(C)C(=O)CN1CC(c2nc(C(=O)NCc3ccc(F)cc3)c([O-])c3ncccc23)CC1=O.[Na+] (stereo not given)
clearance [1]: 23.4 mL/min/kg
half-life [2]: 3.4 h
bioavailability [3]: 5%

Compound: CN1CC(c2nc(C(=O)NCc3ccc(F)cc3)c(O)c3ncccc23)CC1=O (stereo not given)
IC50 [7]: 20 nM
IC95 [4]: 31 nM
fraction unbound [5]: 0.012
logD [8]: 2.3
Antiviral potency (p24 reduction) [6]: 125 nM

Compound: CCN1CC(c2nc(C(=O)NCc3ccc(F)cc3)c(O)c3ncccc23)CC1=O (stereo not given)
IC50 [7]: 14 nM
IC95 [4]: 16 nM
fraction unbound [5]: 0.011
logD [8]: 2.7
Antiviral potency (p24 reduction) [6]: 125 nM

Compound: CN1CC(c2nc(C(=O)NCc3ccc(F)cc3S(C)(=O)=O)c(O)c3ncccc23)CC1=O (stereo not given)
IC50 [7]: 123 nM
IC95 [4]: 31 nM
fraction unbound [5]: 0.03
logD [8]: 1.6
clearance [1]: 17.2 mL/min/kg
half-life [2]: 0.67 h
bioavailability [3]: 4%
Antiviral potency (p24 reduction) [6]: 63 nM

Compound: CCN1CC(c2nc(C(=O)NCc3ccc(F)cc3S(C)(=O)=O)c(O)c3ncccc23)CC1=O (stereo not given)
IC50 [7]: 26 nM
IC95 [4]: 38 nM
fraction unbound [5]: 0.04
logD [8]: 1.9
Antiviral potency (p24 reduction) [6]: 81 nM

Compound: O=C1CC(c2nc(C(=O)NCc3ccc(F)cc3)c(O)c3ncccc23)CN1 (stereo not given)
IC50 [7]: 24 nM
IC95 [4]: 42 nM
Antiviral potency (p24 reduction) [6]: 83 nM

Continued, in another order:

fraction unbound [5]: 0.008
Compound: O=C(NCc1ccc(F)cc1)c1ncc2cccnc2c1O
IC95 [4]: 1250 nM
Antiviral potency (p24 reduction) [6]: 5000 nM

IC50 [7]: 40 nM
fraction unbound [5]: 0.022
logD [8]: 2.7
Compound: CC(C)N1CC(c2nc(C(=O)NCc3ccc(F)cc3)c(O)c3ncccc23)CC1=O (stereo not given)
IC95 [4]: 31 nM
Antiviral potency (p24 reduction) [6]: 125 nM

IC50 [7]: 33 nM
fraction unbound [5]: 0.052
logD [8]: 1.8
Compound: CN(C)C(=O)CN1CC(c2nc(C(=O)NCc3ccc(F)cc3)c(O)c3ncccc23)CC1=O (stereo not given)
IC95 [4]: 31 nM
Antiviral potency (p24 reduction) [6]: 63 nM
